Results as given in ChEMBL document CHEMBL1153055, “Synthesis and evaluation of 5-benzylidene(thio)barbiturate-beta-D-glycosides as mushroom tyrosinase inhibitors” (Bioorg Med Chem Lett, 2009).
The source made the active and inactive calls. The calls are words filed in the database; no cut-off is given here.

What was measured:
Tyrosinase = biological target: T1, Tyrosinase (Agaricus bisporus, UniProt O42713); assay: Inhibition of diphenolase activity of mushroom tyrosinase
T1 sequence (O42713 whole entry): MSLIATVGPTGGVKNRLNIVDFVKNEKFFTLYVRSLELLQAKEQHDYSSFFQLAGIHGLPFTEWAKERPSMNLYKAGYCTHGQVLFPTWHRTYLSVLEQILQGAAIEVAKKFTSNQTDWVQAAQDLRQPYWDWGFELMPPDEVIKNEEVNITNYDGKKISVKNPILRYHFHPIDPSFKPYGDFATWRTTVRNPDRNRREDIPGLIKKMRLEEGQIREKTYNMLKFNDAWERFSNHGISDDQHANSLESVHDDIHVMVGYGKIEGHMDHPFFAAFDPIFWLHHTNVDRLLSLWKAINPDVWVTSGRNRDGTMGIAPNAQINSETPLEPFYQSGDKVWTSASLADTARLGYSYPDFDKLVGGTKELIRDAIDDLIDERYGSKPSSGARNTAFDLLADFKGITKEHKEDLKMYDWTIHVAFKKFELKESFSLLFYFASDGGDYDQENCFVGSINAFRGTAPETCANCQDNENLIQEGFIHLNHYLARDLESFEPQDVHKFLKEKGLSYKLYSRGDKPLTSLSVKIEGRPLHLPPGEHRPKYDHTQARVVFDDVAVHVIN

[1] = biological target: T2, Tyrosinase (Agaricus bisporus) (UniProt O42713); assay: Irreversible inhibition of mushroom tyrosinase assessed as oxidation of L-DOPA at 1 mmol/L […]
T2 sequence (whole entry): T1 sequence (O42713 whole entry)
How it was run: (§1)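 Mushroom tyrosinase was run with L-DOPA as substrate. Enzyme concentration was varied at fixed inhibitor levels of 0, 0.5, 0.8 and 1.0 mmol/L. Rate (V) was plotted against enzyme concentration [E] for each inhibitor level to judge whether inhibition was reversible or irreversible.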

[2] = biological target: T2, Tyrosinase (Agaricus bisporus); conditions: 0.5 mmol/L
[3] = biological target: T2, Tyrosinase (Agaricus bisporus); assay: Irreversible inhibition of mushroom tyrosinase assessed as oxidation of L-DOPA at 0.8 mmol/L […]; how it was run: as §1

Row | Structure (SMILES) | IC50 (Tyrosinase) [µM] | also measured
1 | CC(=O)OC[C@H]1O[C@@H](Oc2ccc(C=O)cc2)[C@H](OC(C)=O)[C@H](OC(C)=O)[C@@H]1OC(C)=O | 780 | 
2 | CC(=O)OC[C@H]1O[C@@H](Oc2ccc(C=O)c(O)c2)[C@H](OC(C)=O)[C@@H](OC(C)=O)[C@@H]1OC(C)=O | > 3000 | 
3 | CC(=O)OC[C@H]1O[C@@H](Oc2ccc(C=C3C(=O)NC(=O)NC3=O)c(O)c2)[C@H](OC(C)=O)[C@@H](OC(C)=O)[C@@H]1OC(C)=O | 1730 | 
4 | CC(=O)OC[C@H]1O[C@@H](Oc2ccc(C=C3C(=O)NC(=S)NC3=O)c(O)c2)[C@H](OC(C)=O)[C@@H](OC(C)=O)[C@@H]1OC(C)=O | 280 | 
5 | CC(=O)OC[C@H]1O[C@@H](Oc2ccc(C=C3C(=O)NC(=S)NC3=O)cc2)[C@H](OC(C)=O)[C@H](OC(C)=O)[C@@H]1OC(C)=O | 340 | 
6 | CC(=O)OC[C@H]1O[C@@H](Oc2ccc(C=C3C(=O)NC(=O)NC3=O)cc2)[C@H](OC(C)=O)[C@@H](OC(C)=O)[C@@H]1OC(C)=O | 1270 | 
7 | CC(=O)OC[C@H]1O[C@@H](Oc2ccc(C=C3C(=O)NC(=O)NC3=O)cc2)[C@H](OC(C)=O)[C@H](OC(C)=O)[C@@H]1OC(C)=O | 1500 | 
8 | CC(=O)OC[C@H]1O[C@@H](Oc2cccc(C=C3C(=O)NC(=S)NC3=O)c2)[C@H](OC(C)=O)[C@@H](OC(C)=O)[C@@H]1OC(C)=O | 870 | 
9 | CC(=O)OC[C@H]1O[C@@H](Oc2cccc(C=O)c2)[C@H](OC(C)=O)[C@@H](OC(C)=O)[C@@H]1OC(C)=O | > 3000 | 
10 | CC(=O)OC[C@H]1O[C@@H](Oc2ccc(C=C3C(=O)NC(=S)NC3=O)cc2O)[C@H](OC(C)=O)[C@@H](OC(C)=O)[C@@H]1OC(C)=O | 50 | inhibition [1]: Active
11 | CC(=O)OC[C@H]1O[C@@H](Oc2ccccc2C=C2C(=O)NC(=O)NC2=O)[C@H](OC(C)=O)[C@@H](OC(C)=O)[C@@H]1OC(C)=O | > 3000 | 
12 | CC(=O)OC[C@H]1O[C@@H](Oc2cccc(C=C3C(=O)NC(=O)NC3=O)c2)[C@H](OC(C)=O)[C@@H](OC(C)=O)[C@@H]1OC(C)=O | > 3000 | 
13 | CC(=O)OC[C@H]1O[C@@H](Oc2ccc(C=O)cc2O)[C@H](OC(C)=O)[C@@H](OC(C)=O)[C@@H]1OC(C)=O | 430 | inhibition [2]: Active
14 | CC(=O)OC[C@H]1O[C@@H](Oc2ccccc2C=C2C(=O)NC(=S)NC2=O)[C@H](OC(C)=O)[C@@H](OC(C)=O)[C@@H]1OC(C)=O | 430 | 
15 | O=C1NC(=S)NC(=O)C1=Cc1ccc(O[C@@H]2O[C@H](CO)[C@@H](O)[C@@H](O)[C@H]2O)cc1 | 1160 | 
16 | CC(=O)OC[C@H]1O[C@@H](Oc2ccc(C=C3C(=O)NC(=O)NC3=O)cc2O)[C@H](OC(C)=O)[C@@H](OC(C)=O)[C@@H]1OC(C)=O | 130 | inhibition [3]: Active
17 | O=C1NC(=O)C(=Cc2ccc(O[C@@H]3O[C@H](CO)[C@@H](O)[C@@H](O)[C@H]3O)cc2)C(=O)N1 | 1630 | 
18 | CC(=O)OC[C@H]1O[C@@H](Oc2ccc(C=C3C(=O)NC(=S)NC3=O)cc2)[C@H](OC(C)=O)[C@@H](OC(C)=O)[C@@H]1OC(C)=O | 230 | 
19 | CC(=O)OC[C@H]1O[C@@H](Oc2ccccc2C=O)[C@H](OC(C)=O)[C@@H](OC(C)=O)[C@@H]1OC(C)=O | > 3000 | 
